{"source": "ChEMBL document CHEMBL1154598", "about": "“7-Hydroxy-benzopyran-4-one derivatives: a novel pharmacophore of peroxisome proliferator-activated receptor alpha and -gamma (PPARalpha and gamma) dual agonists” (J Med Chem, 2009)", "key": {"[1]": {"test_system": "HEK293", "experiment": "Cytotoxicity against HEK293 cells assessed as decrease in viable cells at 50 uM after 48 hrs by aqueous one solution cell proliferation assay relative to control", "assay_type": "cell-based", "settings": "human, hek293, 48 h", "summary_of_the_method": "(§1)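 HEK293 cells were seeded overnight, then exposed to 0–100 μM compound for 48 h at 37 °C in 5% CO₂. MTS reagent was added for a further 2 h and absorbance read at 490 nm. Viability is given as % relative to DMSO vehicle control. Two experiments, each in quadruplicate.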"}, "[2]": {"experiment": "Cytotoxicity against HEK293 cells assessed as viable cells at 0.1 uM after 48 hrs by aqueous one solution cell proliferation assay relative to control", "assay_type": "cell-based", "settings": "human, read-out: Activity", "summary_of_the_method": "as §1"}, "[3]": {"experiment": "Cytotoxicity against HEK293 cells assessed as viable cells at 50 uM after 48 hrs by aqueous one solution cell proliferation assay relative to control", "assay_type": "cell-based", "settings": "human, read-out: Activity", "summary_of_the_method": "as §1"}, "[4]": {"target": "T1, Peroxisome proliferator-activated receptor alpha (Homo sapiens) (UniProt Q07869)", "T1 sequence (whole entry)": "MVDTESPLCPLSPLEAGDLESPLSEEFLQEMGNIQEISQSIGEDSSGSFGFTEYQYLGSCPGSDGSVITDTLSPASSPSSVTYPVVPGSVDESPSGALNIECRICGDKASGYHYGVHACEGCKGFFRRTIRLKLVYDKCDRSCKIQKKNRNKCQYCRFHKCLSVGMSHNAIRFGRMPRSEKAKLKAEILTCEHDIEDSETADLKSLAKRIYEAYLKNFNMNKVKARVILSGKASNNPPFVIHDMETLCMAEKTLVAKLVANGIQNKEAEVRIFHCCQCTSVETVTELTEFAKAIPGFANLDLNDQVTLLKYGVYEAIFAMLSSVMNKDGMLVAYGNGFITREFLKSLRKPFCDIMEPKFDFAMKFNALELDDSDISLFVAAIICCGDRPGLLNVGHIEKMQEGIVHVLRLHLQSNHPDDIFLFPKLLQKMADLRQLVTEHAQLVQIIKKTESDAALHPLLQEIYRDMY", "experiment": "Agonist activity at human PPARalpha expressed in HEK293 cells co-transfected with PPRE assessed as beta-galactosidase signal at 40 uM after 48 hrs by reporter gene assay relative to control", "assay_type": "functional, cell-based", "summary_of_the_method": "(§2)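 Human PPARα transactivation in HEK293 cells grown in DMEM/F-12 with 10% heat-inactivated FBS. Cells were transfected with FuGENE 6 using a PPRE-luciferase reporter, pBI-G-hPPARα and a β-galactosidase control plasmid. After 24 h they were replated at 5 × 10⁴ cells/well, attached overnight, then dosed for 48 h with 0.1% DMSO as vehicle. Luciferase was normalized to β-gal and expressed as fold over vehicle. Two experiments, each in triplicate.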"}, "[5]": {"target": "T2, Peroxisome proliferator-activated receptor gamma (Homo sapiens, UniProt P37231)", "T2 sequence (P37231 whole entry)": "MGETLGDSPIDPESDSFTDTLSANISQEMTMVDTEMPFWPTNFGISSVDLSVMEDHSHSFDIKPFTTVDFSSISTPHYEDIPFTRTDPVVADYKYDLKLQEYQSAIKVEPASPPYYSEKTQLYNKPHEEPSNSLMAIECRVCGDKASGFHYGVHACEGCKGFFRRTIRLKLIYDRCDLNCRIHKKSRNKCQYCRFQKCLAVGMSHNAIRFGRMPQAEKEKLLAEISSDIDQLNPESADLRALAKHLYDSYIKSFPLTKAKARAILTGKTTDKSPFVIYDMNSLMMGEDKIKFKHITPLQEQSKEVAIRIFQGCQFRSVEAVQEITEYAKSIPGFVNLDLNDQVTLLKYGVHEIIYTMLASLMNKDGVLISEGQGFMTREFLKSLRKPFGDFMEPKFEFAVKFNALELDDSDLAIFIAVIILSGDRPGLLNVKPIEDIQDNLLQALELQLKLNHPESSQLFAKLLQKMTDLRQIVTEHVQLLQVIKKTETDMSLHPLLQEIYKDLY", "experiment": "Agonist activity at human PPARgamma assessed as luciferase activity by transactivation assay", "assay_type": "functional", "summary_of_the_method": "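Transiently transfected HEK293 (PPRE-luciferase reporter plus pSG5-hPPARγ1 and β-gal control), compound exposure 48 h. EC50 is the ligand concentration giving half-maximal fold induction of β-gal-normalized luciferase, fitted by nonlinear regression. Means of three experiments.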"}, "[6]": {"target": "T3, Peroxisome proliferator-activated receptor gamma (Homo sapiens) (UniProt P37231)", "T3 sequence (whole entry)": "T2 sequence (P37231 whole entry)", "experiment": "Agonist activity at human PPARgamma expressed in HEK293 cells co-transfected with PPRE assessed as beta-galactosidase signal at 25 uM after 48 hrs by reporter gene assay relative to control", "assay_type": "functional, cell-based", "summary_of_the_method": "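HEK293 cells were transfected with FuGENE 6 using a PPRE-luciferase reporter, pSG5-hPPARγ1 and a β-galactosidase control plasmid. After 24 h they were replated at 5 × 10⁴ cells/well, attached overnight, then treated for 48 h with 0.1% DMSO as vehicle. Luciferase was read, normalized to the β-gal signal and reported as fold activation over vehicle. Mean of two experiments in triplicate.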"}, "[7]": {"experiment": "Cytotoxicity against HEK293 cells assessed as viable cells at 100 uM after 48 hrs by aqueous one solution cell proliferation assay relative to control", "assay_type": "cell-based", "settings": "human, read-out: Activity", "summary_of_the_method": "as §1"}, "[8]": {"target": "T1, Peroxisome proliferator-activated receptor alpha (Homo sapiens)", "experiment": "Agonist activity at human PPARalpha expressed in HEK293 cells co-transfected with PPRE assessed as beta-galactosidase signal at 25 uM after 48 hrs by reporter gene assay relative to control", "assay_type": "functional, cell-based", "summary_of_the_method": "as §2"}, "[9]": {"target": "T4, Peroxisome proliferator-activated receptor alpha (Homo sapiens, UniProt Q07869)", "T4 sequence (Q07869 whole entry)": "T1 sequence (whole entry)", "experiment": "Agonist activity at human PPARalpha assessed as luciferase activity by transactivation assay", "assay_type": "functional"}, "[10]": {"experiment": "Cytotoxicity against HEK293 cells assessed as viable cells at 10 uM after 48 hrs by aqueous one solution cell proliferation assay relative to control", "assay_type": "cell-based", "settings": "human, read-out: Activity", "summary_of_the_method": "as §1"}}, "data": [{"smiles": "CC(C)OC(=O)C(C)(C)Oc1ccc(C(=O)c2ccc(Cl)cc2)cc1", "note": "[FENOFIBRATE]", "values": [{"measurement": "Activity", "setting": "[1]", "value": 38, "unit": "%"}, {"measurement": "viability at 48 h, 0.1 µM", "setting": "[2]", "value": "> 90", "unit": "%"}]}, {"smiles": "O=c1c(-c2ccc3c(c2)OCO3)coc2cc(O)ccc12", "note": "[PSEUDOBAPTOGENIN]", "values": [{"measurement": "viability at 48 h, 50 µM", "setting": "[3]", "value": "> 67", "unit": "%"}, {"measurement": "fold change (FC)", "setting": "[4]", "value": 11.7}, {"measurement": "EC50", "setting": "[5]", "value": 26.9, "unit": "µM"}, {"measurement": "fold change (FC)", "setting": "[6]", "value": 38.5}, {"measurement": "viability at 48 h, 100 µM", "setting": "[7]", "value": "> 60", "unit": "%"}, {"measurement": "fold change (FC)", "setting": "[8]", "value": 5.6}, {"measurement": "EC50", "setting": "[9]", "value": 8.9, "unit": "µM"}, {"measurement": "viability at 48 h, 10 µM", "setting": "[10]", "value": "> 90", "unit": "%"}]}]}
